Assay results taken from ChEMBL document CHEMBL1629705, “PSI-7851, a pronucleotide of beta-D-2'-deoxy-2'-fluoro-2'-C-methyluridine monophosphate, is a potent and pan-genotype inhibitor of hepatitis C virus replication” (Antimicrob Agents Chemother, 2010).
Calls of active or inactive are those of the source. The rule behind the calls is not given here.

What was measured:
Hepatitis C virus [1] = test: Antiviral activity against Hepatitis C virus; format: functional, organism-based, Hepacivirus hominis
Hepatitis C virus [2] = test: Antiviral activity against Hepatitis C virus assessed as log reduction in viral RNA at 0.1 uM after 3 weeks; format: functional, Hepacivirus hominis
How it was run: (§1)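 ET-lunet replicon cells seeded at 1 × 10^5/well without G418, treated at 0.1, 1 or 2 μM (final DMSO 0.5%). Passaged 1:3–1:4 every 3–4 days for 3 weeks with fresh compound. Then compound withdrawn and cells grown 3 more weeks in 0.25 mg/ml G418. HCV RNA by RT-PCR (ΔΔCt vs rRNA and DMSO controls, log change). Colonies fixed in formaldehyde and stained with crystal violet at 6 weeks.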

Hepatitis C virus [3] = test: Antiviral activity against Hepatitis C virus assessed as inhibition of viral rebound at 1 uM after 3 weeks in presence of G418; format: functional, organism-based; conditions: Hepacivirus hominis
How it was run: (§2)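 ET-lunet replicon cells, 1 × 10^5/well, no G418, with compound at 0.1, 1 or 2 μM (final DMSO 0.5%). Passaged 1:3 or 1:4 every 3–4 days for 3 weeks with fresh compound, then 3 more weeks with 0.25 mg/ml G418 and no inhibitor. HCV RNA by RT-PCR normalized to rRNA (ΔΔCt vs DMSO) at each passage. Crystal violet colony staining at 6 weeks.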

Hepatitis C virus [4] = test: Antiviral activity against Hepatitis C virus assessed as inhibition of viral rebound at 2 uM after 3 weeks in presence of G418; format: functional, organism-based; conditions: Hepacivirus hominis; how it was run: as §2
Hepatitis C virus [5] = test: Antiviral activity against Hepatitis C virus assessed as inhibition of viral rebound at 0.1 uM after 3 weeks in presence of G418; format: functional, organism-based; conditions: Hepacivirus hominis; how it was run: as §1
Hepatitis C virus [6] = test: Antiviral activity against Hepatitis C virus assessed as clearance of HCV from replicon cells at 1 uM; format: functional, organism-based; conditions: Hepacivirus hominis; how it was run: as §2
Hepatitis C virus [7] = test: Antiviral activity against Hepatitis C virus assessed as clearance of HCV from replicon cells at 2 uM; format: functional, organism-based; conditions: Hepacivirus hominis; how it was run: as §2
[8] = target: T1, DNA-directed RNA polymerase II subunit RPB1 (Homo sapiens, UniProt P24928); test: Inhibition of human RNA polymerase 2 assessed as synthesis of RNA products at 500 uM
How it was run: (§3)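 In vitro transcription by HeLa nuclear extract from CMV immediate-early promoter DNA. Mix: 400 μM ATP, CTP and UTP, 16 μM GTP, [α-32P]GTP, 3 mM MgCl2, in 20 mM HEPES pH 7.9 buffer with KCl, EDTA, DTT and glycerol. Inhibitor up to 1 mM. 30°C for 60 min. RNA purified, run on 6% sequencing gel and quantified by phosphorimager.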

[9] = target: T1, DNA-directed RNA polymerase II subunit RPB1; test: Inhibition of human RNA polymerase 2 assessed as synthesis of RNA products at 1 uM; how it was run: as §3
[10] = target: T1, DNA-directed RNA polymerase II subunit RPB1; test: Inhibition of human RNA polymerase 2; how it was run: as §3
Hepatitis C virus [11] = test: Antiviral activity against Hepatitis C virus Con1 infected in human lunet cells assessed as inhibition of viral RNA replication after 4 days by luciferase reporter gene assay; format: functional, organism-based, Hepacivirus hominis; conditions: 96 h
How it was run: (§4)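 Genotype 1b Con1 subgenomic replicon cells (ET-lunet, 3,000 cells/well, firefly luciferase ET replicon; clone A, 1,500 cells/well) incubated 4 days with serially diluted compound. Replication read by luciferase luminescence and/or real-time RT-PCR.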

Hepatitis C virus [12] = test: Antiviral activity against Hepatitis C virus isolate Con1 infected in human HuH-7 cells assessed as inhibition of viral RNA replication after 4 days by luciferase reporter gene assay; format: functional, Hepacivirus hominis; conditions: Con1, Huh-7, 96 h; how it was run: as §4
DNA polymerase beta = DNA polymerase beta (Homo sapiens, UniProt P06746); test: Inhibition of human DNA polymerase beta assessed as incorporation of [alpha-32P]dCTP up to 1mM preincubated for 30 mins by whatman DE81 paper binding assay
How it was run: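 Human DNA polymerase β at 18 μg/ml final, in 50 mM Tris pH 7.5, 50 mM NaCl, 5 mM MgCl2, activated calf thymus DNA and 20 μM each dNTP with [α-32P]dCTP. Triphosphate up to 1 mM. 37°C, stopped at 30 min with EDTA. Products quantified by DE81 paper binding; IC50 by nonlinear fit.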

[13] = target: T2, DNA polymerase subunit gamma-1 (Homo sapiens, UniProt P54098); test: Inhibition of human DNA polymerase gamma assessed as incorporation of [alpha-32P]dCTP up to 1mM preincubated for 30 mins by whatman DE81 paper binding assay
T2 sequence (P54098 whole entry): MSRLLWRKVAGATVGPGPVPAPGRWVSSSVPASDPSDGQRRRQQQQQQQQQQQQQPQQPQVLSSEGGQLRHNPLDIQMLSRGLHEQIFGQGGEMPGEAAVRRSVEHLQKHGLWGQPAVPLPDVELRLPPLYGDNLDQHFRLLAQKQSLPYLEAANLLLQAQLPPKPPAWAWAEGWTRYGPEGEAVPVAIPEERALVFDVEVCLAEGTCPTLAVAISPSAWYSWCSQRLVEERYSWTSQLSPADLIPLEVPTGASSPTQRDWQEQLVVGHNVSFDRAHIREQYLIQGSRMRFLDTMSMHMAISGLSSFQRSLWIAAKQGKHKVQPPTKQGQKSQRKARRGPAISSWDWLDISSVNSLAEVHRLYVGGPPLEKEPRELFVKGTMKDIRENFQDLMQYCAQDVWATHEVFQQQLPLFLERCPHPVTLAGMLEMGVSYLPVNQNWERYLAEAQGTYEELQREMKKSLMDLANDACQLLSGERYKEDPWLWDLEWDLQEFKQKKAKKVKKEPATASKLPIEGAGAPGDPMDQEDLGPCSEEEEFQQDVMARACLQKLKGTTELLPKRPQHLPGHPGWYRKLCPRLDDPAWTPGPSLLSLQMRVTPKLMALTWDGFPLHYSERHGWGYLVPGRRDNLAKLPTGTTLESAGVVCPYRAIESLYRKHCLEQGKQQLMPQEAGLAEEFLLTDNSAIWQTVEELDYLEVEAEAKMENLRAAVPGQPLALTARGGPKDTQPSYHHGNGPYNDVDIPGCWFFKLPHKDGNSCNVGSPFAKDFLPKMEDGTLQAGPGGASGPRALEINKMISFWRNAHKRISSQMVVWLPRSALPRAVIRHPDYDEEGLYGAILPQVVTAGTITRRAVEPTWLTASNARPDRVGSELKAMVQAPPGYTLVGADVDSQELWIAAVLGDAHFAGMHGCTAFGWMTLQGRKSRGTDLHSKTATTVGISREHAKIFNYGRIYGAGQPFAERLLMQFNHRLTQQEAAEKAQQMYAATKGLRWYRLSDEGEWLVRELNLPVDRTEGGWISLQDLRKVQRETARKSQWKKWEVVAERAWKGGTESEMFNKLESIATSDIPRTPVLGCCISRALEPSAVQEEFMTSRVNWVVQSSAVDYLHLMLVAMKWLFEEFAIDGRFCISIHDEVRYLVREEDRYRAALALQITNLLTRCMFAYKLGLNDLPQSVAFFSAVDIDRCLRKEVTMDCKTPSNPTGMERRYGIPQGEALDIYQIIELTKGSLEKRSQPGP
How it was run: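 Human DNA polymerase α (20 μg/ml) or γ (50 μg/ml) in 50 mM Tris pH 7.5, 50 mM NaCl, activated calf thymus DNA, 20 μM each dNTP, [α-32P]dCTP, 5 mM MgCl2. Nucleotide inhibitor up to 1 mM. 37°C, quenched with EDTA at 30 min. Product measured by DE81 paper binding; IC50 by nonlinear fit.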

Hepatitis C virus [14] = test: Antiviral activity against Hepatitis C virus harboring NS5B polymerase S96T/N142T mutant gene infected in human […] cells by luciferase-based replicon assay; format: functional, Hepacivirus hominis
How it was run: (§5)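 ET-lunet cells with the ET genotype 1b replicon, wild-type or S96T/N142T (ET replicon with these mutations electroporated into Lunet cells, selected in 0.2 mg/ml G418). 3,000 cells/well, 4 days with serially diluted compound. Firefly luciferase luminescence read-out; EC90 from dose–response.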

Hepatitis C virus [15] = test: Antiviral activity against Hepatitis C virus harboring wild-type NS5B infected in human HuH7 cells by luciferase-based replicon assay; format: functional, Hepacivirus hominis; conditions: Huh-7
Hepatitis C virus [16] = test: Antiviral activity against Hepatitis C virus harboring NS5B polymerase S282T mutant gene infected in human HuH7 cells by luciferase-based replicon assay; format: functional, Hepacivirus hominis; conditions: Huh-7
Hepatitis C virus [17] = test: Selectivity ratio of EC90 for Hepatitis C virus harboring NS5B polymerase S282T mutant gene to EC90 for Hepatitis C virus harboring wild-type NS5B polymerase; format: functional, Hepacivirus hominis
How it was run: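 Clone A genotype 1b (Con1) replicon cells, wild-type or S282T mutant (selected with 2′-C-methyladenosine). 1,500 cells/well, 4 days with serially diluted compound. HCV RNA by real-time RT-PCR; EC90 from dose–response.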

Hepatitis C virus [18] = test: Antiviral activity against Hepatitis C virus harboring wild-type NS5B infected in human lunet cells by luciferase-based replicon assay; format: functional, Hepacivirus hominis; how it was run: as §5
Hepatitis C virus [19] = test: Antiviral activity against Hepatitis C virus harboring NS5B polymerase S96T mutant gene infected in human lunet cells by luciferase-based replicon assay; format: functional, Hepacivirus hominis; how it was run: as §5
Hepatitis C virus [20] = test: Selectivity ratio of EC90 for Hepatitis C virus harboring NS5B polymerase S96T mutant gene to EC90 for HCV harboring wild type NS5B polymerase; format: functional, Hepacivirus hominis

SMILES: CC(C)CCn1c(=O)c(C2=NS(=O)(=O)c3cc(N(C)S(C)(=O)=O)ccc3N2)c(O)c2cccn21
- EC50 (Hepatitis C virus [1]): 0.11 µM
- FC (Hepatitis C virus [2]): 0.69
- Activity (Hepatitis C virus [3]): inactive
- Activity (Hepatitis C virus [4]): Active
- Activity (Hepatitis C virus [5]): inactive
- Activity (Hepatitis C virus [6]): inactive
- Activity (Hepatitis C virus [7]): inactive

SMILES: Nc1ccn([C@@H]2O[C@H](COP(=O)(O)OP(=O)(O)OP(=O)(O)O)C[C@H]2O)c(=O)n1
- inhibition [8]: 67%
- inhibition [9]: Active
- IC50 [10]: > 500 µM

SMILES: C[C@@]1(F)[C@H](O)[C@@H](CO)O[C@H]1n1ccc(N)nc1=O
- EC50 (Hepatitis C virus [11]): 0.075 µM
- EC90 (Hepatitis C virus [11]): 0.52 µM
- EC90 (Hepatitis C virus [12]): 0.45 µM

SMILES: C[C@@]1(CO)[C@H](O)CC[C@@]2(C)[C@H]1CC[C@H]1C[C@@H]3C[C@@]12CC[C@]3(O)CO [APHIDICOLIN]
- IC50 (DNA polymerase beta): > 100 µM
- IC50 [13]: > 100 µM

SMILES: [N-]=[N+]=N[C@]1(CO)O[C@@H](n2ccc(N)nc2=O)[C@H](O)[C@@H]1O [4'-AZIDOCYTIDINE]
- EC90 (Hepatitis C virus [14]): 80.1 µM
- EC90 (Hepatitis C virus [15]): 18.6 µM
- EC90 (Hepatitis C virus [16]): 24.9 µM
- Selectivity ratio (Hepatitis C virus [17]): 1.3
- EC90 (Hepatitis C virus [18]): 17 µM
- EC90 (Hepatitis C virus [19]): 80.1 µM
- Selectivity ratio (Hepatitis C virus [20]): 4.7
